≈ marks a conversion by molar mass, not a printed value.
Assays:
[1] = target: T1, Pyruvate kinase (Staphylococcus aureus (strain MRSA252)) (UniProt Q6GG09); assay: Inhibition of methicillin-resistant Staphylococcus aureus 252 pyruvate kinase at 0.5 uM by LDH assay; details: Staphylococcus aureus subsp. aureus MRSA252
T1 sequence (whole entry): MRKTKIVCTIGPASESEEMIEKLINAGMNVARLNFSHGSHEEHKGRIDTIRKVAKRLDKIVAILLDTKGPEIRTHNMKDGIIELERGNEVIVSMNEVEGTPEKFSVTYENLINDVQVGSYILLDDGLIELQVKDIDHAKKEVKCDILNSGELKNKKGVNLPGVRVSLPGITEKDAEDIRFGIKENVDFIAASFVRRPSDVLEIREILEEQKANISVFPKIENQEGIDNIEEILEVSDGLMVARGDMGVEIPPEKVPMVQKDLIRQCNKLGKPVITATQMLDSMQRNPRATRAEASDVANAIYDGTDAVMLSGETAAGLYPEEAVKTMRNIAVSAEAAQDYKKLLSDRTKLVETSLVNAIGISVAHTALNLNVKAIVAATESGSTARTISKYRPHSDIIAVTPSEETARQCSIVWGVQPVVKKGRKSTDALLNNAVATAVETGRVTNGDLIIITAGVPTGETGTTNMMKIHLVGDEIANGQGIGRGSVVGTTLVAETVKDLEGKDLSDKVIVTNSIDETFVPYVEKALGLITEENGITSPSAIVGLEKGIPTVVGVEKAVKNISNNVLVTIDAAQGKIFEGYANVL
Summary of the method: (§1)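 MRSA pyruvate kinase activity was measured by a previously described procedure. IC50 was calculated from triplicate 15-point titrations, or averaged over n such determinations. Where no IC50 was obtained, the value is % inhibition at the highest concentration tested.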

Staphylococcus aureus [2] = assay: Antimicrobial activity against Staphylococcus aureus ATCC 29213 after 24 hrs broth microdilution method; type: functional
Summary of the method: (§2)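 MIC taken as the minimum concentration giving >98% growth inhibition of the named S. aureus strain (RN4220, ATCC 25923 or ATCC 29213). Values are single determinations or averages of n determinations. Vancomycin was run as control.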

Pyruvate kinase = target: T2, Pyruvate kinase (Staphylococcus aureus (strain MRSA252), UniProt Q6GG09); assay: Inhibition of methicillin-resistant Staphylococcus aureus 252 pyruvate kinase by LDH assay; parameters: species or system Staphylococcus aureus subsp. aureus MRSA252; summary of the method: as §1
T2 sequence (Q6GG09 whole entry): T1 sequence (whole entry)

Staphylococcus aureus [3] = assay: Antimicrobial activity against Staphylococcus aureus RN4220 after 24 hrs broth microdilution method; type: functional; summary of the method: as §2
THP-1 [4] = assay: Cytotoxicity against human THP1 cells assessed as cell death at 25 uM after 24 hrs by MTS assay; type: cell-based; details: thp-1, 24 h
Summary of the method: (§3)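 THP-1 cells were exposed to test agent at 25 µM and 6.25 µM. Read-out was percentage of dead cells.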

THP-1 [5] = assay: Cytotoxicity against human THP1 cells assessed as cell death at 6.25 uM after 24 hrs by MTS assay; type: cell-based; details: thp-1, 24 h; summary of the method: as §3
[6] = target: T1, Pyruvate kinase (Staphylococcus aureus (strain MRSA252)); assay: Inhibition of methicillin-resistant Staphylococcus aureus 252 pyruvate kinase at 10 uM by LDH assay; details: Staphylococcus aureus subsp. aureus MRSA252; summary of the method: as §1
[7] = target: Pyruvate kinase PKM (Homo sapiens) (UniProt P14618); assay: Inhibition of human pyruvate kinase M2 at 10 uM by LDH assay
Pyruvate kinase PKM (Homo sapiens), sequence (P14618 2-531 limits assumed): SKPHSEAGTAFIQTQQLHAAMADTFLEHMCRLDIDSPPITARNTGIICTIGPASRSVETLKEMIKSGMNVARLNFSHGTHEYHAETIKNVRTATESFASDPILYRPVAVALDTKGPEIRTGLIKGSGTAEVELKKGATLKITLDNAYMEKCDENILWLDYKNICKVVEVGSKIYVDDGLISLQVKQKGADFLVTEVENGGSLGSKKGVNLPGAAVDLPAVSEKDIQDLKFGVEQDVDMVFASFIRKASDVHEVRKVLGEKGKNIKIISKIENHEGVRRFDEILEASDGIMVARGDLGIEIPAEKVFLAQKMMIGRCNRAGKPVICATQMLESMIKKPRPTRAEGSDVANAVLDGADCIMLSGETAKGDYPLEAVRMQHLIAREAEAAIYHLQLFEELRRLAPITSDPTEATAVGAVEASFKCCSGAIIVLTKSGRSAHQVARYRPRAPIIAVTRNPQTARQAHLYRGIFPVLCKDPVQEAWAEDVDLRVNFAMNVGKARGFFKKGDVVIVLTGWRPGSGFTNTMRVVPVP
Summary of the method: (§4)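 Selected compounds were tested against mammalian PK isoforms M1, M2, R and L at the highest concentration, 10 µM. Results are given as percent inhibition.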

[8] = target: Pyruvate kinase PKM (Homo sapiens) (UniProt P14618); assay: Inhibition of human pyruvate kinase M1 at 10 uM by LDH assay; summary of the method: as §4
[9] = target: Pyruvate kinase PKLR (Homo sapiens) (UniProt P30613); assay: Inhibition of human pyruvate kinase L at 10 uM by LDH assay; summary of the method: as §4
Pyruvate kinase PKLR (Homo sapiens), sequence (P30613 whole entry, looked up): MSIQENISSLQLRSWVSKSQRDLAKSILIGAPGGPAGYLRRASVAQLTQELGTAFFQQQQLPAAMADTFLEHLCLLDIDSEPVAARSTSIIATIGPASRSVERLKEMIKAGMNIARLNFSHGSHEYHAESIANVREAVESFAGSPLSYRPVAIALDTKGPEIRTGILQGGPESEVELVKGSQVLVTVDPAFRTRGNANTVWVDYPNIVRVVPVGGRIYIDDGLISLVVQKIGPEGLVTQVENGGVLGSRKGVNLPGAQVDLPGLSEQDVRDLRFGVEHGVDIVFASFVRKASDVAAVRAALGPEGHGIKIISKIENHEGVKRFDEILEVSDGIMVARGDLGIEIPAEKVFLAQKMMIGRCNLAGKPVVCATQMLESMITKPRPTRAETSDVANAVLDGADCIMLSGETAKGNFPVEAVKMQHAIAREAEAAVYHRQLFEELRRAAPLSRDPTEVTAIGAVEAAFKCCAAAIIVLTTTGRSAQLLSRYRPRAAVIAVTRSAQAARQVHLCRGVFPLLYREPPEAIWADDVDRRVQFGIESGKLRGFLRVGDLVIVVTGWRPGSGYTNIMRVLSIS

[10] = target: Pyruvate kinase PKLR (Homo sapiens) (UniProt P30613); assay: Inhibition of human pyruvate kinase R at 10 uM by LDH assay; summary of the method: as §4
Staphylococcus aureus [11] = assay: Antimicrobial activity against Staphylococcus aureus ATCC 25923 after 24 hrs broth microdilution method; type: functional; summary of the method: as §2
[12] = target: T1, Pyruvate kinase (Staphylococcus aureus (strain MRSA252)); assay: Inhibition of methicillin-resistant Staphylococcus aureus 252 pyruvate kinase at 1 uM by LDH assay; details: Staphylococcus aureus subsp. aureus MRSA252; summary of the method: as §1

| Structure (SMILES) | inhibition [1] [%] | MIC>98 (Staphylococcus aureus [3]) [µg/mL] | Activity (THP-1 [4]) [%] | Activity (THP-1 [5]) [%] | inhibition [6] [%] | further results |
| --- | --- | --- | --- | --- | --- | --- |
| CC(=NNC(=O)c1cc(Br)ccc1O)c1nc2ccccc2o1 (mixture of isomers) | 26 | – | – | – | – | MIC>98 (Staphylococcus aureus [2]): >150 µg/mL |
| Cn1c(C(=NNC(=O)c2cc(Br)ccc2O)c2ccccc2)cc2ccccc21 (mixture of isomers) | – | 1.4 | 78 | 19 | – | IC50 (Pyruvate kinase): 6.04 µM |
| CC(=NNC(=O)c1ccc(Br)cc1O)c1cc2ccccc2n1C (mixture of isomers) | 61 | 4.8 | – | – | – | – |
| O=C(NN=C(c1ccccc1)c1cc2ccccc2[nH]1)c1cc(Br)ccc1O | – | 1.4 (≈ 3.22 µM) | 83 | 43 | 97.6 | IC50 (Pyruvate kinase): 0.445 µM; inhibition [7]: 4.8%; inhibition [8]: 11.2%; inhibition [9]: 5.6%; inhibition [10]: 13.4% |
| CC(C)(C)/C(=N/NC(=O)c1cc(Br)ccc1O)c1cc2ccccc2[nH]1 | – | 83 (≈ 200 µM) | 50 | 42 | 0 | – |
| Cn1c(/C(=N\NC(=O)c2cc(Br)ccc2O)C(C)(C)C)cc2ccccc21 | – | 10.7 (≈ 25 µM) | 73 | 25 | 0 | – |
| COc1c(Br)cc(Br)cc1C(=O)N/N=C(\C)c1cc2ccccc2[nH]1 | – | – | – | – | – | MIC>98 (Staphylococcus aureus [11]): >93 µg/mL; inhibition [12]: 57% |
| C/C(=N\NC(=O)c1cc(Br)ccc1O)c1cc2cccc(F)c2[nH]1 | 39 | >156 | – | – | – | – |
| CC(=NNC(=O)c1cc(Br)ccc1O)c1cc2cc(O)ccc2n1C (mixture of isomers) | – | – | – | – | – | MIC>98 (Staphylococcus aureus [11]): >64 µg/mL; inhibition [12]: 54% |

Source: ChEMBL document CHEMBL2202977, “Optimization and structure-activity relationships of a series of potent inhibitors of methicillin-resistant Staphylococcus aureus (MRSA) pyruvate kinase as novel antimicrobial agents” (Bioorg Med Chem, 2012)
